Results published in ChEMBL document CHEMBL1124989, “8-Substituted 5-[(aminoalkyl)amino]-6H-v-triazolo[4,5,1-de]acridin-6-ones as potential antineoplastic agents. Synthesis and biological activity” (J Med Chem, 1990).
≈ marks a conversion by molar mass, not a printed value.

How the values were obtained:
HeLa = assay: In vitro cytotoxicity against HeLa S3 cell lines; format: functional, cell-based; conditions: Homo sapiens
P388 [1] = assay: In vivo antileukemic activity against P388 leukemia at dose 12.5 mp/kg administered intraperitoneally; format: functional, Mus musculus
P388 [2] = assay: In vivo antileukemic activity against P388 leukemia at dose 40 mp/kg administered intraperitoneally; format: functional, Mus musculus
Summary of the method: (§1)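 BDF1 mice implanted ip with 10^6 P388 cells. Compound given ip as aqueous solution containing 3 equiv of L-lactic acid on days 1-5. Activity expressed as T/C (%); T/C ≥ 125% taken as statistically significant antileukemic activity.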

P388 [3] = assay: In vivo antileukemic activity against P388 leukemia at dose 25 mp/kg administered intraperitoneally; format: functional, Mus musculus; summary of the method: as §1
P388 [4] = assay: In vivo antileukemic activity against P388 leukemia at dose 12.5 mp/kg administered intraperitoneally (30 days survivors, 3/6); format: functional, Mus musculus
P388 [5] = assay: In vivo antileukemic activity against P388 leukemia at dose 25 mp/kg administered intraperitoneally (30 days survivors, 3/6)
P388 [6] = assay: In vivo antileukemic activity against P388 leukemia at dose 100 mp/kg administered intraperitoneally; format: functional, Mus musculus; summary of the method: as §1
P388 [7] = assay: In vivo antileukemic activity against P388 leukemia at dose 50 mp/kg administered intraperitoneally; format: functional, Mus musculus; summary of the method: as §1
P388 [8] = assay: In vivo antileukemic activity against P388 leukemia at dose 8 mp/kg administered intraperitoneally; format: functional, Mus musculus; summary of the method: as §1
P388 [9] = assay: In vivo antileukemic activity against P388 leukemia at dose 25 mp/kg administered intraperitoneally (30 days survivors, 2/6)

SMILES: CCN(CC)CCNc1ccc2nnn3c4ccc([N+](=O)[O-])cc4c(=O)c1c23
- IC50 (HeLa): 0.12 µg/mL (≈ 0.315 µM)
- T/C (P388 [1]): 122%

SMILES: CCN(CC)CCNc1ccc2nnn3c4ccc(C)cc4c(=O)c1c23
- IC50 (HeLa): 0.21 µg/mL (≈ 0.601 µM)
- T/C (P388 [2]): 133%

SMILES: COc1ccc2c(c1)c(=O)c1c(NCCN(C)C)ccc3nnn2c31
- IC50 (HeLa): 0.1 µg/mL (≈ 0.296 µM)
- T/C (P388 [3]): 110%

SMILES: O=C1c2ccccc2C(=O)c2c(NCCNCCO)ccc(NCCNCCO)c21 [AMETANTRONE]
- IC50 (HeLa): 0.17 µg/mL (≈ 0.412 µM)
- T/C (P388 [4]): 300%

SMILES: CN(C)CCNc1ccc2nnn3c4ccc(Cl)cc4c(=O)c1c23
- IC50 (HeLa): 0.1 µg/mL (≈ 0.293 µM)
- T/C (P388 [3]): 110%

SMILES: COc1ccc2c(c1)c(=O)c1c(NCCCN(C)C)ccc3nnn2c31
- IC50 (HeLa): 0.17 µg/mL (≈ 0.484 µM)

SMILES: Cc1ccc2c(c1)c(=O)c1c(NCCCN(C)C)ccc3nnn2c31
- IC50 (HeLa): 0.15 µg/mL (≈ 0.447 µM)

SMILES: CN(C)CCCNc1ccc2nnn3c4ccc(O)cc4c(=O)c1c23
- IC50 (HeLa): 0.08 µg/mL (≈ 0.237 µM)
- T/C (P388 [5]): 320%

SMILES: CN(C)CCNc1ccc2nnn3c4ccccc4c(=O)c1c23
- IC50 (HeLa): 0.21 µg/mL (≈ 0.683 µM)
- T/C (P388 [6]): 180%

SMILES: Cc1ccc2c(c1)c(=O)c1c(NCCNCCO)ccc3nnn2c31
- IC50 (HeLa): 0.24 µg/mL (≈ 0.711 µM)

SMILES: Cc1ccc2c(c1)c(=O)c1c(NCCN(C)C)ccc3nnn2c31
- IC50 (HeLa): 0.17 µg/mL (≈ 0.529 µM)
- T/C (P388 [6]): 130%

SMILES: CN(C)CCCNc1ccc2nnn3c4ccc(Cl)cc4c(=O)c1c23
- IC50 (HeLa): 0.13 µg/mL (≈ 0.365 µM)
- T/C (P388 [7]): 111%

SMILES: COc1ccc2c(c1)c(=O)c1c(NCCNCCO)ccc3nnn2c31
- IC50 (HeLa): 0.09 µg/mL (≈ 0.255 µM)
- T/C (P388 [1]): 120%

SMILES: O=c1c2cc(O)ccc2n2nnc3ccc(NCCNCCO)c1c32
- IC50 (HeLa): 0.12 µg/mL (≈ 0.354 µM)
- T/C (P388 [1]): 210%

SMILES: CN(C)CCCNc1ccc2nnn3c4ccccc4c(=O)c1c23
- IC50 (HeLa): 0.28 µg/mL (≈ 0.871 µM)
- T/C (P388 [6]): 133%

SMILES: CN(C)CCNc1ccc2nnn3c4ccc([N+](=O)[O-])cc4c(=O)c1c23
- IC50 (HeLa): 0.11 µg/mL (≈ 0.312 µM)
- T/C (P388 [3]): 130%

SMILES: CCN(CC)CCNc1ccc2nnn3c4ccc(O)cc4c(=O)c1c23
- IC50 (HeLa): 0.05 µg/mL (≈ 0.142 µM)
- T/C (P388 [8]): 190%

SMILES: CCN(CC)CCNc1ccc2nnn3c4ccccc4c(=O)c1c23
- IC50 (HeLa): 0.42 µg/mL (≈ 1.25 µM)
- T/C (P388 [6]): 160%

SMILES: O=c1c2cc([N+](=O)[O-])ccc2n2nnc3ccc(NCCNCCO)c1c32
- IC50 (HeLa): 0.12 µg/mL (≈ 0.326 µM)
- T/C (P388 [3]): 133%

SMILES: O=c1c2ccccc2n2nnc3ccc(NCCNCCO)c1c32
- IC50 (HeLa): 0.29 µg/mL (≈ 0.897 µM)
- T/C (P388 [7]): 133%

SMILES: CCN(CC)CCNc1ccc2nnn3c4ccc(OC)cc4c(=O)c1c23
- IC50 (HeLa): 0.16 µg/mL (≈ 0.438 µM)
- T/C (P388 [1]): 120%

SMILES: CCN(CC)CCNc1ccc2nnn3c4ccc(Cl)cc4c(=O)c1c23
- IC50 (HeLa): 0.13 µg/mL (≈ 0.351 µM)
- T/C (P388 [1]): 111%

SMILES: CN(C)CCNc1ccc2nnn3c4ccc(O)cc4c(=O)c1c23
- IC50 (HeLa): 0.1 µg/mL (≈ 0.309 µM)
- T/C (P388 [9]): 260%

SMILES: O=c1c2cc(Cl)ccc2n2nnc3ccc(NCCNCCO)c1c32
- IC50 (HeLa): 0.16 µg/mL (≈ 0.447 µM)
- T/C (P388 [3]): 133%

SMILES: CN(C)CCCNc1ccc2nnn3c4ccc([N+](=O)[O-])cc4c(=O)c1c23
- IC50 (HeLa): 0.12 µg/mL (≈ 0.328 µM)
- T/C (P388 [3]): 110%
